Results published in paper PMC4437465 (Molecular microbiology, 2014).
Read-outs that look alike come from different tables or passages of the source.

What was measured:
[1] = molecular target: T1, EUR_01830 (Agathobacter rectalis, UniProt A0ABF7PGY2); assay: isothermal titration calorimetry; format: binding; details: 20 mM HEPES, 100 mM NaCl pH 7.0, 25 °C
T1 sequence (A0ABF7PGY2 24-422): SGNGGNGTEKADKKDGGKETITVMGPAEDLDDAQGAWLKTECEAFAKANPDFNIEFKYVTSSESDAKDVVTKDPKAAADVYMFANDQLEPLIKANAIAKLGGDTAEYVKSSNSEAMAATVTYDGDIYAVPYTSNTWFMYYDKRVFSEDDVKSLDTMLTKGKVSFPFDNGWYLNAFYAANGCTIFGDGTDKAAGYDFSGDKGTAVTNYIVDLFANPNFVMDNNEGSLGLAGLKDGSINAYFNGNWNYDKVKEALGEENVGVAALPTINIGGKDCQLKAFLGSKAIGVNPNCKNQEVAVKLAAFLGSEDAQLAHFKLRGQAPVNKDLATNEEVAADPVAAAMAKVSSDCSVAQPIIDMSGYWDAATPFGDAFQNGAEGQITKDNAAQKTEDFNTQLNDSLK

[2] = molecular target: T2, EUR_21010 (Agathobacter rectalis, UniProt C4ZGN9); assay: isothermal titration calorimetry; format: binding; details: 20 mM HEPES, 100 mM NaCl pH 7.0, 25 °C
T2 sequence (C4ZGN9 26-464): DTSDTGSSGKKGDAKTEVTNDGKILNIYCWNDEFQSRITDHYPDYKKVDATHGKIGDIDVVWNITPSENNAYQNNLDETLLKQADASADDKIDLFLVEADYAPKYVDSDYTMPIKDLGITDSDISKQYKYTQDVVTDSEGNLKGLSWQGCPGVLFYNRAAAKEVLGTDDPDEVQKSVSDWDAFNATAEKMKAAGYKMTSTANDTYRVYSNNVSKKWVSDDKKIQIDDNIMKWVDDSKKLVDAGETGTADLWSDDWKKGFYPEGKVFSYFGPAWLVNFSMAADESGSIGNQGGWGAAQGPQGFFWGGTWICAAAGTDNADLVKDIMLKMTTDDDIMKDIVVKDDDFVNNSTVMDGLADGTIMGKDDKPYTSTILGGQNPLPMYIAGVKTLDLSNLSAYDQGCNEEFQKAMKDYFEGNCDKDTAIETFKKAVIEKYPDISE

[3] = molecular target: T3, EUR_21100 (Agathobacter rectalis, UniProt A0ABF7PGZ5); assay: thin layer chromatography of products; format: biochemical; details: 25 mM HEPES pH 6.5, 150 mM NaCl, 37 °C
T3 sequence (A0ABF7PGZ5 45-1329): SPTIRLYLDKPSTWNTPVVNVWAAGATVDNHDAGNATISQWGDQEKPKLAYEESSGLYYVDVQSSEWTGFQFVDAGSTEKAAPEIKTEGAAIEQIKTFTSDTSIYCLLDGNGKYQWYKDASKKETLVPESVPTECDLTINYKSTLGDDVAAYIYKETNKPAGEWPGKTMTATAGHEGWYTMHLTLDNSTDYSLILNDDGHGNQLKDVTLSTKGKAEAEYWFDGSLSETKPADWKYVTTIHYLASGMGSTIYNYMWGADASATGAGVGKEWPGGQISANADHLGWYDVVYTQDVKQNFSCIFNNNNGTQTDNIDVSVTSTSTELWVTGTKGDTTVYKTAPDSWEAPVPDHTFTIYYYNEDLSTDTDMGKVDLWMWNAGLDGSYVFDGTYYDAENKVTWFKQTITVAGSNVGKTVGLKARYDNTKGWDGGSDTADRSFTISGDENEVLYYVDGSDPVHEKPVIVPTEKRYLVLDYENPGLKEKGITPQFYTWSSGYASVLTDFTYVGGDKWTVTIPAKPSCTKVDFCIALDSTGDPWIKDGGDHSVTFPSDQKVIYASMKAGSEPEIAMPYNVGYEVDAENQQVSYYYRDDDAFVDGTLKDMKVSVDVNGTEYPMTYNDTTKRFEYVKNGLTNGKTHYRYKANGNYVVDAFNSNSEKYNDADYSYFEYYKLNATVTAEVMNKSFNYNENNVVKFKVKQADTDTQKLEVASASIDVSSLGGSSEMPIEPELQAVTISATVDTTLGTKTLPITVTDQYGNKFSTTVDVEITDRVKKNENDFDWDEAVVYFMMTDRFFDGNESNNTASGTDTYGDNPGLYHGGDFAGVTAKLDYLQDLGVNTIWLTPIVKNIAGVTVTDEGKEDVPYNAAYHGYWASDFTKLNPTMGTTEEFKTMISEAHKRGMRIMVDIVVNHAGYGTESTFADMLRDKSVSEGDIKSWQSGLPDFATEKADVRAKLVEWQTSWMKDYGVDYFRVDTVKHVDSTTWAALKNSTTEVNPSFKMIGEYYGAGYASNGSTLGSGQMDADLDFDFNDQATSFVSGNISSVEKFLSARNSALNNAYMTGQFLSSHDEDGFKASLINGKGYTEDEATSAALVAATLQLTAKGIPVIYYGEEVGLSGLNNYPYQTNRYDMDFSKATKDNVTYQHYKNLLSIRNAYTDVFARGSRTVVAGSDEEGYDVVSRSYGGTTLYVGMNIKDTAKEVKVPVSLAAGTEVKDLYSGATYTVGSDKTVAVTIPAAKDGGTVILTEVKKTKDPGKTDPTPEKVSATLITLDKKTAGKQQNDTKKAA

[4] = molecular target: T1, EUR_01830; assay: isothermal titration calorimetry; format: binding; details: 20 mM HEPES, 100 mM NaCl pH 7.0, 25 °C; isotherm not fitted
[5] = molecular target: EUR_31480; assay: isothermal titration calorimetry; format: binding, Agathobacter rectalis; details: read-out: EUR_31480 / Kd; 20 mM HEPES, 100 mM NaCl pH 7.0, 25 °C
Method in brief: (§1)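 Runs used a low-volume NanoITC at 25 °C. Protein (30–150 μM) was dialysed against 20 mM HEPES, 100 mM NaCl pH 7.0 and loaded in the sample cell, with water in the reference cell. Oligosaccharides (0.5–5 mM) were prepared in dialysis buffer and delivered as a small first injection plus 27 further injections. Stirring was at 350 rpm. Heat of reaction was recorded and fitted for Kd.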

[6] = molecular target: T4, EUR_01240 (Agathobacter rectalis, UniProt D6E1S8); assay: isothermal titration calorimetry; format: binding; details: read-out: EUR_01240 / Kd; 20 mM HEPES, 100 mM NaCl pH 7.0, 25 °C
T4 sequence (D6E1S8 23-427): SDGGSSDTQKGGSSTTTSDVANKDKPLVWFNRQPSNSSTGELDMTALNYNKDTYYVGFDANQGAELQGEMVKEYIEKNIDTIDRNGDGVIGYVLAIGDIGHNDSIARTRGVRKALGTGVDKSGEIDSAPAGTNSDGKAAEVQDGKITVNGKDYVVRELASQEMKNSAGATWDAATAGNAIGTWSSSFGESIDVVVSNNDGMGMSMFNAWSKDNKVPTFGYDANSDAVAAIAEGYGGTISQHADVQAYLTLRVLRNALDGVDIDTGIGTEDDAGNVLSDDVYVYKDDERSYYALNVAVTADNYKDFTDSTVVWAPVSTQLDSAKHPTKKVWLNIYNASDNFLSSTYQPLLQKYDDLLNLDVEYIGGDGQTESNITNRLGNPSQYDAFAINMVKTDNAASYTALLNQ
Method in brief: as §1

[7] = molecular target: T1, EUR_01830; assay: isothermal titration calorimetry; format: binding; details: read-out: EUR_01830 / Kd; 20 mM HEPES, 100 mM NaCl pH 7.0, 25 °C

OC[C@H]1O[C@H](OC[C@H]2O[C@H](O[C@H]3[C@H](O)[C@@H](O)[C@@H](O[C@H]4[C@H](O)[C@@H](O)C(O)O[C@@H]4CO)O[C@@H]3CO)[C@H](O)[C@@H](O)[C@@H]2O)[C@H](O)[C@@H](O)[C@@H]1O (stereo partly shown) [GM]
Kd ([1]; read-out: EUR_01830 / Kd): 9080 ± 618 nM

OC[C@H]1O[C@@H](O[C@H]2[C@H](O)[C@@H](O)C(O)O[C@@H]2CO)[C@H](O)[C@@H](O)[C@@H]1O (stereo partly shown) [cellobiose]
Kd [2]: 542 nM

OC[C@H]1O[C@H](O[C@H]2[C@H](O)[C@@H](O)[C@@H](O[C@H]3[C@H](O)[C@@H](O)[C@@H](O[C@H]4[C@H](O)[C@@H](O)[C@@H](O[C@H]5[C@H](O)[C@@H](O)[C@@H](O[C@H]6[C@H](O)[C@@H](O)[C@@H](O[C@H]7[C@H](O)[C@@H](O)C(O)O[C@@H]7CO)O[C@@H]6CO)O[C@@H]5CO)O[C@@H]4CO)O[C@@H]3CO)O[C@@H]2CO)[C@H](O)[C@@H](O)[C@@H]1O (stereo partly shown) [Maltoheptaose]
thin layer chromatography of products [3]: can hydrolyze longer maltooligosaccharides such as maltohexaose and maltoheptaose | Kd ([1]; read-out: EUR_01830 / Kd): 288 ± 5.9 nM

OC[C@H]1O[C@H](OC[C@H]2O[C@H](O[C@H]3[C@H](O)[C@@H](O)[C@@H](O[C@H]4[C@H](O)[C@@H](O)[C@@H](OC[C@H]5O[C@H](O[C@H]6[C@H](O)[C@@H](O)[C@@H](O[C@H]7[C@H](O)[C@@H](O)C(O)O[C@@H]7CO)O[C@@H]6CO)[C@H](O)[C@@H](O)[C@@H]5O)O[C@@H]4CO)O[C@@H]3CO)[C@H](O)[C@@H](O)[C@@H]2O)[C@H](O)[C@@H](O)[C@@H]1O (stereo partly shown) [GMM]
isothermal titration calorimetry [4]: We obtained an isotherm with GMM, but these data could not be fit well enough

OC[C@H]1O[C@H](O[C@H]2[C@H](O)[C@@H](O)C(O)O[C@@H]2CO)[C@H](O)[C@@H](O)[C@@H]1O (stereo partly shown) [Maltose]
Kd [5]: 563 ± 66.4 nM

OC[C@H]1O[C@@H]2O[C@H]3[C@H](O)[C@@H](O)[C@@H](O[C@H]4[C@H](O)[C@@H](O)[C@@H](O[C@H]5[C@H](O)[C@@H](O)[C@@H](O[C@H]6[C@H](O)[C@@H](O)[C@@H](O[C@H]7[C@H](O)[C@@H](O)[C@@H](O[C@H]1[C@H](O)[C@H]2O)O[C@@H]7CO)O[C@@H]6CO)O[C@@H]5CO)O[C@@H]4CO)O[C@@H]3CO [α-cyclodextrin]
Kd [1]: 39 900 ± 2 430 nM

OC[C@H]1O[C@@H](O[C@H]2[C@H](O)[C@@H](O)[C@H](O[C@H]3[C@H](O)[C@@H](O)[C@H](O[C@H]4[C@H](O)[C@@H](O)C(O)O[C@@H]4CO)O[C@@H]3CO)O[C@@H]2CO)[C@H](O)[C@@H](O)[C@@H]1O (stereo partly shown) [cellotetraose]
Kd [2]: 3010 nM

OC[C@H]1O[C@H](O[C@H]2[C@H](O)[C@@H](O)[C@@H](O[C@H]3[C@H](O)[C@@H](O)[C@@H](O[C@H]4[C@H](O)[C@@H](O)[C@@H](O[C@H]5[C@H](O)[C@@H](O)C(O)O[C@@H]5CO)O[C@@H]4CO)O[C@@H]3CO)O[C@@H]2CO)[C@H](O)[C@@H](O)[C@@H]1O (stereo partly shown) [Maltopentaose]
Kd ([1]; read-out: EUR_01830 / Kd): 194 ± 34.8 nM

OC[C@H]1OC(O)[C@H](O)[C@@H](O)[C@H]1O (stereo partly shown) [Galactose]
Kd [6]: 415 ± 20.2 nM

OC[C@H]1O[C@H](O[C@H]2[C@H](O)[C@@H](O)[C@@H](O[C@H]3[C@H](O)[C@@H](O)[C@@H](O[C@H]4[C@H](O)[C@@H](O)C(O)O[C@@H]4CO)O[C@@H]3CO)O[C@@H]2CO)[C@H](O)[C@@H](O)[C@@H]1O (stereo partly shown) [Maltotetraose]
Kd [5]: 1670 ± 199 nM | Kd ([1]; read-out: EUR_01830 / Kd): 112 ± 19.8 nM

OC[C@H]1O[C@H](O[C@H]2[C@H](O)[C@@H](O)[C@@H](O[C@H]3[C@H](O)[C@@H](O)[C@@H](O[C@H]4[C@H](O)[C@@H](O)[C@@H](O[C@H]5[C@H](O)[C@@H](O)[C@@H](O[C@H]6[C@H](O)[C@@H](O)C(O)O[C@@H]6CO)O[C@@H]5CO)O[C@@H]4CO)O[C@@H]3CO)O[C@@H]2CO)[C@H](O)[C@@H](O)[C@@H]1O (stereo partly shown) [Maltohexaose]
Kd ([1]; read-out: EUR_01830 / Kd): 160 ± 6 nM

OC[C@H]1O[C@H](O[C@H]2[C@H](O)[C@@H](O)[C@@H](O[C@H]3[C@H](O)[C@@H](O)C(O)O[C@@H]3CO)O[C@@H]2CO)[C@H](O)[C@@H](O)[C@@H]1O (stereo partly shown) [Maltotriose]
Kd [7]: 550 ± 14 nM | Kd [5]: 355 ± 0.4 nM

OC[C@H]1OC(O)[C@H](O)[C@@H](O)[C@@H]1O (stereo partly shown) [Glucose]
Kd [6]: 1900 ± 460 nM
